Measurements published in ChEMBL document CHEMBL2176963, “Design, synthesis, and biological evaluation of 3-(1H-1,2,3-triazol-1-yl)benzamide derivatives as Potent Pan Bcr-Abl inhibitors including the threonine(315)→isoleucine(315) mutant” (J Med Chem, 2012).
Activity calls are given as the source filed them. No cut-off for these calls is given here.

Key:
[1] = Antiproliferative activity against mouse BA/F3 cells after 72 hrs by CCK-8 assay; settings: BaF3, 72 h
[2] = Antiproliferative activity against mouse BA/F3 cells expressing Bcr-Abl G250E mutant after 72 hrs by CCK-8 assay; settings: BaF3, 72 h
[3] = Antiproliferative activity against mouse BA/F3 cells expressing Bcr-Abl Y253F mutant after 72 hrs by CCK-8 assay; settings: BaF3, 72 h
[4] = Antiproliferative activity against mouse BA/F3 cells expressing Bcr-Abl H396R mutant after 72 hrs by CCK-8 assay; settings: BaF3, 72 h
[5] = Antiproliferative activity against mouse BA/F3 cells expressing Bcr-Abl F359V mutant after 72 hrs by CCK-8 assay; settings: BaF3, 72 h
[6] = Antiproliferative activity against mouse BA/F3 cells expressing Bcr-Abl E255V mutant after 72 hrs by CCK-8 assay; settings: BaF3, 72 h
[7] = Antiproliferative activity against mouse BA/F3 cells expressing Bcr-Abl E255K mutant after 72 hrs by CCK-8 assay; settings: BaF3, 72 h
[8] = Antiproliferative activity against mouse BA/F3 cells expressing Bcr-Abl H396P mutant after 72 hrs by CCK-8 assay; settings: BaF3, 72 h
[9] = Antiproliferative activity against mouse BA/F3 cells expressing Bcr-Abl M244V mutant after 72 hrs by CCK-8 assay; settings: BaF3, 72 h
[10] = Antiproliferative activity against mouse BA/F3 cells expressing Bcr-Abl E355G mutant after 72 hrs by CCK-8 assay; settings: BaF3, 72 h
[11] = Antiproliferative activity against mouse BA/F3 cells expressing Bcr-Abl Y253H mutant after 72 hrs by CCK-8 assay; settings: BaF3, 72 h
[12] = Antiproliferative activity against mouse BA/F3 cells expressing Bcr-Abl Q252H mutant after 72 hrs by CCK-8 assay; settings: BaF3, 72 h
[13] = Antiproliferative activity against mouse BA/F3 cells expressing Bcr-Abl F486S mutant after 72 hrs by CCK-8 assay; settings: BaF3, 72 h
[14] = Antiproliferative activity against mouse BA/F3 cells expressing Bcr-Abl M351T mutant after 72 hrs by CCK-8 assay; settings: BaF3, 72 h
[15] = Antiproliferative activity against mouse BA/F3 cells expressing wild type Bcr-Abl after 72 hrs by CCK-8 assay; settings: BaF3, 72 h
cells = settings: Mus musculus, BaF3, 72 h
[16] = Cell cycle arrest in mouse BA/F3 cells expressing Bcr-Abl T315I mutant assessed as accumulation at G0/G1 phase using propidium iodide staining by FACS analysis; type: functional, cell-based; settings: BaF3
K562 [17] = test: Cell cycle arrest in human K562 cells expressing wild type Bcr-Abl assessed as accumulation at G0/G1 phase using propidium iodide staining by FACS analysis; type: functional, cell-based
BaF3 [18] = test: Induction of apoptosis in mouse BA/F3 cells expressing Bcr-Abl T315I mutant using annexin-V-FITC and 7-AAD staining by flow cytometer; type: functional, cell-based
K562 [19] = test: Induction of apoptosis in human K562 cells expressing wild type Bcr-Abl using annexin-V-FITC and 7-AAD staining by flow cytometer; type: functional, cell-based
BaF3 [20] = test: Effect on STAT5 protein level in mouse BA/F3 cells expressing Bcr-Abl T315I mutant by Western blot analysis; type: functional, cell-based
Procedure, shortened: (§1)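 K562 or Ba/F3 Bcr-Abl T315I cells were treated with graded concentrations, lysed in 1× SDS sample buffer, sonicated and boiled. Lysates were run on 8−12% SDS-PAGE and transferred to PVDF. Membranes were blocked in TBS with 0.1% Tween-20 and 5% nonfat milk, then probed with primary antibody and HRP-conjugated secondary. Blots shown represent three independent experiments.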

BaF3 [21] = test: Effect on CrkL protein level in mouse BA/F3 cells expressing Bcr-Abl T315I mutant by Western blot analysis; type: functional, cell-based; procedure, shortened: as §1
BaF3 [22] = test: Effect on Bcr-Abl T315I mutant protein level in mouse BA/F3 cells by Western blot analysis; type: functional, cell-based; procedure, shortened: as §1
[23] = tested on: Tyrosine-protein kinase ABL1 (Mus musculus), P00520 [T315I]; test: Inhibition of Bcr-Abl T315I mutant-mediated STAT5 phosphorylation in mouse BA/F3 cells by Western blot analysis; type: cell-based; settings: BaF3; procedure, shortened: as §1
[24] = tested on: Tyrosine-protein kinase ABL1 (Mus musculus), P00520 [T315I]; test: Inhibition of Bcr-Abl T315I mutant-mediated CrkL phosphorylation in mouse BA/F3 cells by Western blot analysis; type: cell-based; settings: BaF3; procedure, shortened: as §1
K562 [25] = test: Effect on STAT5 protein level in human K562 cells expressing wild type Bcr-Abl by Western blot analysis; type: functional, cell-based; procedure, shortened: as §1
K562 [26] = test: Effect on CrkL protein level in human K562 cells expressing wild type Bcr-Abl by Western blot analysis; type: functional, cell-based; procedure, shortened: as §1
K562 [27] = test: Effect on wild type Bcr-Abl protein level in human K562 cells by Western blot analysis; type: functional, cell-based; procedure, shortened: as §1
[28] = tested on: Tyrosine-protein kinase ABL1 (Mus musculus), P00520 [T315I]; test: Inhibition of Bcr-Abl T315I mutant phosphorylation in mouse BA/F3 cells by Western blot analysis; type: cell-based; settings: BaF3; procedure, shortened: as §1
K562 [29] = test: Antiproliferative activity against human K562 cells expressing wild type Bcr-Abl after 72 hrs by CCK-8 assay; settings: K562, 72 h
K562 [30] = test: Antiproliferative activity against imatinib-resistant human K562 cells expressing Bcr-Abl Q252H mutant after 72 hrs by CCK-8 assay; settings: K562, 72 h
[31] = Antiproliferative activity against human KU812 cells expressing wild type Bcr-Abl after 72 hrs by CCK-8 assay; settings: KU812, 72 h

Chain of Tyrosine-protein kinase ABL1 (Mus musculus), P00520 [T315I] (P00520 whole entry T315I): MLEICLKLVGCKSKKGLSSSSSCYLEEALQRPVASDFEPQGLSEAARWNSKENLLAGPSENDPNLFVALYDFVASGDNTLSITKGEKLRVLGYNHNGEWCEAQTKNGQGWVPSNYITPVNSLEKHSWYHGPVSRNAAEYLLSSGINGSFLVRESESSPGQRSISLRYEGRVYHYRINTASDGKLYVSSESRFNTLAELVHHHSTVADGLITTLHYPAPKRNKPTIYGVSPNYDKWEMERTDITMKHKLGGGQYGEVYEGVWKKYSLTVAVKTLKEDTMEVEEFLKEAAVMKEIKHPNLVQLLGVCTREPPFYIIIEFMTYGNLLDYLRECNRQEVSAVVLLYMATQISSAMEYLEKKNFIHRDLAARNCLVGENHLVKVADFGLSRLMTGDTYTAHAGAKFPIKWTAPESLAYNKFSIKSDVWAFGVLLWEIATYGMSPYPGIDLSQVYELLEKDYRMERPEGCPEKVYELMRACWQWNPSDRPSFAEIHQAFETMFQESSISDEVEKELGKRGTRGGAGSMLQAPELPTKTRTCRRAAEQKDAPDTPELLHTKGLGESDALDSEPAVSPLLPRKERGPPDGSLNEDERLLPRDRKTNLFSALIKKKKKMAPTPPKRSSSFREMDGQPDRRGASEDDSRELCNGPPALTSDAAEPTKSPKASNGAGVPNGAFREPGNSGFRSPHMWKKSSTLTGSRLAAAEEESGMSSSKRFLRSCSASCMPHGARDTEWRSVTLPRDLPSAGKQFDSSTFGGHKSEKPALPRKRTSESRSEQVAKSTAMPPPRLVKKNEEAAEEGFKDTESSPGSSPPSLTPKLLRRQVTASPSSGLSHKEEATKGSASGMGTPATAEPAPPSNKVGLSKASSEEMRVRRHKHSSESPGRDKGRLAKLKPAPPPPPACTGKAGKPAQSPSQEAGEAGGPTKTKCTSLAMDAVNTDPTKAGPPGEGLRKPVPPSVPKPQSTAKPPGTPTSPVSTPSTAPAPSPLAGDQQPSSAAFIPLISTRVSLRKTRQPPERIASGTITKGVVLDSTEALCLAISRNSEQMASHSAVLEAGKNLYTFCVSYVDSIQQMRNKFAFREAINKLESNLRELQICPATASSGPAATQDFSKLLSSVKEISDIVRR

| SMILES | IC50 [1] [nM] | IC50 [2] [nM] | IC50 [3] [nM] | IC50 [4] [nM] | IC50 [5] [nM] | IC50 [6] [nM] | IC50 [7] [nM] | IC50 [8] [nM] | IC50 [9] [nM] | IC50 [10] [nM] | IC50 [11] [nM] | IC50 [12] [nM] | IC50 [13] [nM] | IC50 [14] [nM] | IC50 [15] [nM] | IC50 (cells) [nM] | other results |
| --- | --- | --- | --- | --- | --- | --- | --- | --- | --- | --- | --- | --- | --- | --- | --- | --- | --- |
| Cc1cn(-c2cc(NC(=O)c3ccc(C)c(Nc4nccc(-c5cccnc5)n4)c3)cc(C(F)(F)F)c2)cn1 [NILOTINIB] | 40800 | 38.6 | 60.7 | 87.2 | 159 | 473 | 292 | 6.34 | 1.54 | 8.38 | 314 | 150 | 21 | 10.3 | 65.2 | 775 | – |
| Cc1ccc(NC(=O)c2ccc(CN3CCN(C)CC3)cc2)cc1Nc1nccc(-c2cccnc2)n1 [IMATINIB] | 18500 | 1860 | 1440 | 2380 | 960 | 8620 | 2950 | 110 | 129 | 362 | 17100 | 3760 | 2550 | 424 | 1830 | 3000 | – |
| Cc1ccc(C(=O)Nc2ccc(CN3CCN(C)CC3)c(C(F)(F)F)c2)cc1-n1cc(-c2cnc3[nH]ncc3c2)nn1 | 416 | 1.67 | 0.35 | 3.73 | 1.44 | 2.96 | 3.1 | 0.28 | 0.12 | 0.37 | 1.61 | 5.49 | 1.43 | 0.4 | 2.44 | 13.9 | Activity [16]: Active; Activity (K562 [17]): Active; Activity (BaF3 [18]): Active; Activity (K562 [19]): Active; Activity (BaF3 [20]): inactive; Activity (BaF3 [21]): inactive; Activity (BaF3 [22]): inactive; inhibition [23]: Active; inhibition [24]: Active; Activity (K562 [25]): inactive; Activity (K562 [26]): inactive; Activity (K562 [27]): inactive; inhibition [28]: Dose-dependent effect; IC50 (K562 [29]): 0.4 nM; IC50 (K562 [30]): 5.46 nM; IC50 [31]: 0.11 nM |
